Blank lines part the entries; values can stand above or below the compound they belong to.
Legend:
hERG (KCNH2) [1] = biological target: T1, hERG (KCNH2) (Homo sapiens, UniProt Q12809); assay: Inhibition of human ERG assessed as reduction in channel currents at 10 uM
A-431 = assay: cells; type: functional, cell-based; conditions: Homo sapiens, A-431, 48 h
[2] = biological target: Receptor tyrosine-protein kinase erbB-2 (Homo sapiens, UniProt P04626); assay: Inhibition of wild type HER2 (unknown origin) incubated for 5 mins by HTRF assay
Receptor tyrosine-protein kinase erbB-2, sequence (P04626 whole entry): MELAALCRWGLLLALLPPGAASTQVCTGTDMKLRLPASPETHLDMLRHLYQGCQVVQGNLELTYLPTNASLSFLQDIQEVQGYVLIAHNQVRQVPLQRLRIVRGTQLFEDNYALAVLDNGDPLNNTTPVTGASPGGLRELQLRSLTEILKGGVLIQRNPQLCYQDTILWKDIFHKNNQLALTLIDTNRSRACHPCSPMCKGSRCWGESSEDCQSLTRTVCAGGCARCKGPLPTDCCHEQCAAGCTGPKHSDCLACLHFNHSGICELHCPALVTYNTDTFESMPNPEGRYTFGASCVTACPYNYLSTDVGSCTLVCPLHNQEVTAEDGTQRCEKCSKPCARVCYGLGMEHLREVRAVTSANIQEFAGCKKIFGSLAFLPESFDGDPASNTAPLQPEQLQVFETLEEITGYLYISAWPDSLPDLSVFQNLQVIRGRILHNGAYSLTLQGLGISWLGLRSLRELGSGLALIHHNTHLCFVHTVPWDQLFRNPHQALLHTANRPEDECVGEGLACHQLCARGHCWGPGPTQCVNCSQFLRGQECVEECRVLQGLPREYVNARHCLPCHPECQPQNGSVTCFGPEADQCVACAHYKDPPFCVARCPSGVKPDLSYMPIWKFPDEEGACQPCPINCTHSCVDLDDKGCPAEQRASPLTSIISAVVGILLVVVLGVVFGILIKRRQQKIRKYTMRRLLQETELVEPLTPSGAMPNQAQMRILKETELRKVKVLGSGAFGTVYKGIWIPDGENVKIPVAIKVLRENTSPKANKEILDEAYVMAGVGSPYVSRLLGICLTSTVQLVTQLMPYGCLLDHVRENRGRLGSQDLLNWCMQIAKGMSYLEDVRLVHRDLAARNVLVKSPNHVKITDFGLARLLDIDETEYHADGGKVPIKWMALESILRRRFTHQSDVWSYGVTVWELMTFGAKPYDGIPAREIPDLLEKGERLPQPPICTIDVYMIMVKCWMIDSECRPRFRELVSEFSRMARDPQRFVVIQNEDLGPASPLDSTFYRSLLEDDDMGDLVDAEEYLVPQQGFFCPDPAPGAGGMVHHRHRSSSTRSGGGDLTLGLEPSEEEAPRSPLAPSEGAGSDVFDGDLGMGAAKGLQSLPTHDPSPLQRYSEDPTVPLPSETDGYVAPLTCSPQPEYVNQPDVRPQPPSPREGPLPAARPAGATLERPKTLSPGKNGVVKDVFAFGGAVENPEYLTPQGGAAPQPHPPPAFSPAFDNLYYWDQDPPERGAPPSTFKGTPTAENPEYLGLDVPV

hERG (KCNH2) [3] = biological target: T1, hERG (KCNH2); assay: Inhibition of human ERG assessed as reduction in channel currents at 1 uM
NCI-H1975 [4] = assay: cells; type: functional, cell-based; conditions: Homo sapiens, NCI-H1975, 48 h
[5] = biological target: Epidermal growth factor receptor (Homo sapiens, UniProt P00533);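 also: inhibition of wild-type EGFR read out by HTRF, with a 5 min incubation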
Epidermal growth factor receptor (Homo sapiens, UniProt P00533), sequence (P00533 whole entry): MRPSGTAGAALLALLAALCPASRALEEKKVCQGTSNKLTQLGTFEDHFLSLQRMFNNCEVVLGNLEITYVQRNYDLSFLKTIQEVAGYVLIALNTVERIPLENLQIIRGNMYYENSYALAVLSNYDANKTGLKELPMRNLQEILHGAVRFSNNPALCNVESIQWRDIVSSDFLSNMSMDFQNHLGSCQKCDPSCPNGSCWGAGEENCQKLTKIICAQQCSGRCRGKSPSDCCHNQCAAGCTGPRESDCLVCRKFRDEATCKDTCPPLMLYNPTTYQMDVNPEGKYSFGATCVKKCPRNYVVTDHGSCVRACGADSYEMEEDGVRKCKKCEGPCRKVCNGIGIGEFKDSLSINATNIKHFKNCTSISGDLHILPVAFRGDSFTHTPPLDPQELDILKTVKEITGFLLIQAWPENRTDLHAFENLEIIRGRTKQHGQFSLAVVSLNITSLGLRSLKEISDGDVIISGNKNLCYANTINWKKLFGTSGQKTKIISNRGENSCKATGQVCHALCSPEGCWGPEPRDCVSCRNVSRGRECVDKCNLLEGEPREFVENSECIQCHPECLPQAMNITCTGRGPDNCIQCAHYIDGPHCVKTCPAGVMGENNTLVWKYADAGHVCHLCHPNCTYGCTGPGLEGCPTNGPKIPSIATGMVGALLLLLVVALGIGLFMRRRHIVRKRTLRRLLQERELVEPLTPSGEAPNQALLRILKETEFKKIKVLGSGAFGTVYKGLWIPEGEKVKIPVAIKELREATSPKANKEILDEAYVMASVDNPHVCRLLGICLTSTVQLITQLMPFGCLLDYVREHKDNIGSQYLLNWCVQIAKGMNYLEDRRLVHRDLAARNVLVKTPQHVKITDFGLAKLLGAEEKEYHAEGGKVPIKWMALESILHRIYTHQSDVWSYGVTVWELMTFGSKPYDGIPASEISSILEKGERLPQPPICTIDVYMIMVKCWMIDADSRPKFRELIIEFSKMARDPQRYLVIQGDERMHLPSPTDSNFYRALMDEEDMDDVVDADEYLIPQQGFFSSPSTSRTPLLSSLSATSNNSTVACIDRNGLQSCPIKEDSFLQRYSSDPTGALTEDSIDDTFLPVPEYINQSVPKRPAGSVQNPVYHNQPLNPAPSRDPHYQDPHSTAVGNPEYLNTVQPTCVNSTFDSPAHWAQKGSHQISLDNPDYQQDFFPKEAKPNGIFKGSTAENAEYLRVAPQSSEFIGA

[6] = Intrinsic clearance in mouse liver microsomes assessed per mg protein at 1 uM in presence of NADPH after 0.5 to 30 mins by LC/MS/MS method; type: ADME; conditions: read-out: CLH
[7] = Intrinsic clearance in rat liver microsomes assessed per mg protein at 1 uM in presence of NADPH after 0.5 to 30 mins by LC/MS/MS method; type: ADME; conditions: read-out: CLH
[8] = Intrinsic clearance in dog liver microsomes assessed per mg protein at 1 uM in presence of NADPH after 0.5 to 30 mins by LC/MS/MS method; type: ADME, Canis lupus familiaris; conditions: read-out: CLH
[9] = Intrinsic clearance in human liver microsomes assessed per mg protein at 1 uM in presence of NADPH after 0.5 to 30 mins by LC/MS/MS method; type: ADME; conditions: read-out: CLH
[10] = Intrinsic clearance in monkey liver microsomes assessed per mg protein at 1 uM in presence of NADPH after 0.5 to 30 mins by LC/MS/MS method; type: ADME, Macaca mulatta; conditions: rhesus monkey, read-out: CLH
[11] = biological target: Epidermal growth factor receptor (Homo sapiens, UniProt P00533, T790M); type: protein assay
Epidermal growth factor receptor (Homo sapiens, UniProt P00533, T790M), sequence (P00533 25-1210 T790M limits assumed): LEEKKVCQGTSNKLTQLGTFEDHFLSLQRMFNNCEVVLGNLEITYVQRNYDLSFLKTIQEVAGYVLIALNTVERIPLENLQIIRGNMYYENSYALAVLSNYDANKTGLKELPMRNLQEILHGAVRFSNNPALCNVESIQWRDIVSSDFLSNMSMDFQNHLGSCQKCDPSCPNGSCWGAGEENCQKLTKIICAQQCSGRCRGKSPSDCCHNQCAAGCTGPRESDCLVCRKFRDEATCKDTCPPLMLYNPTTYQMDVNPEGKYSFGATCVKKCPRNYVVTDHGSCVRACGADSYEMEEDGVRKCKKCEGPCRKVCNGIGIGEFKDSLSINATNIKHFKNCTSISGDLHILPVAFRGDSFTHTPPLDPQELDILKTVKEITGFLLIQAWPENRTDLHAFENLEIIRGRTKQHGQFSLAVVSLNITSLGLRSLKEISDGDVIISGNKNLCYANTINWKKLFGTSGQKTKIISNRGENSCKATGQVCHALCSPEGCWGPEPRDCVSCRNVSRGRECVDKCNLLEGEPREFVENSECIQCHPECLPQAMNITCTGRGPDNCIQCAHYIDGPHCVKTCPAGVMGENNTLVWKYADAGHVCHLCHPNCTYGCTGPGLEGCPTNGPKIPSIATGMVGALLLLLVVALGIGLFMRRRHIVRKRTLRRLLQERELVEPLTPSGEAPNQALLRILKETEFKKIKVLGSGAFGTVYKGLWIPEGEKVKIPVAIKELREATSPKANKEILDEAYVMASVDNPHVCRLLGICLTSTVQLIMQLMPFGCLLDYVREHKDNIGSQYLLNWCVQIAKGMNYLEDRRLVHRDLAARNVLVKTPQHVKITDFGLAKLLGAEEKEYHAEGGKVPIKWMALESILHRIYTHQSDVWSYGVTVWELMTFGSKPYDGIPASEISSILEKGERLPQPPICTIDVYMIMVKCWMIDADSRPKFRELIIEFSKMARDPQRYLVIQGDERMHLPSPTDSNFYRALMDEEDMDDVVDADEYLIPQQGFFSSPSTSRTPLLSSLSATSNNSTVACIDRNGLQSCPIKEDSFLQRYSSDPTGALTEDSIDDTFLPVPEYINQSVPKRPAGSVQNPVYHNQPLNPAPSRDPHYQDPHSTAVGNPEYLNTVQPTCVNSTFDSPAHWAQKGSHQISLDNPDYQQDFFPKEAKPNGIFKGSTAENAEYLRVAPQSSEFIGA

[12] = AUC (0 to infinity) in BALB/c mouse at 10 mg/kg, po after 24 hrs by LC/MS/MS method; type: ADME, organism-based, Plasma; design: dose 10 mg/kg, route oral, time infinity; conditions: BALB/c, plasma
Cytochrome P450 1A2 = biological target: T2, Cytochrome P450 1A2 (Homo sapiens, UniProt P05177); assay: Inhibition of CYP1A2 in human hepatic microsomes after 20 mins by LC/MS/MS method; type: ADME, Liver
T2 sequence (P05177 whole entry): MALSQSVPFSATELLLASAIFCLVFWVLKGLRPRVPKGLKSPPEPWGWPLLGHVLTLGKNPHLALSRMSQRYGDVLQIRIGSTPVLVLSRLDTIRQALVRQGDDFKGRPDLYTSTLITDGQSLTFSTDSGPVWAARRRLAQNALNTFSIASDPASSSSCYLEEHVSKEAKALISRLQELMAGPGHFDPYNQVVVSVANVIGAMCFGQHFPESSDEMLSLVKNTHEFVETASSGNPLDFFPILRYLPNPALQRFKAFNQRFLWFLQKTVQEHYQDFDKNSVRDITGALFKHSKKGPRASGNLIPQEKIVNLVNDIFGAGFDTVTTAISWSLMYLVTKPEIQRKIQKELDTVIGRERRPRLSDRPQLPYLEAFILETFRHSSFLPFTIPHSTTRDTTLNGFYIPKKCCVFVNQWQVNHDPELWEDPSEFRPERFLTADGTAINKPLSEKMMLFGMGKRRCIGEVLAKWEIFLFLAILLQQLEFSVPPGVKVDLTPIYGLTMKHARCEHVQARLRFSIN

Cytochrome P450 3A4 = Cytochrome P450 3A4 (Homo sapiens, UniProt P08684); assay: Inhibition of CYP3A4 in human hepatic microsomes after 20 mins by LC/MS/MS method; type: ADME, Liver
[13] = Ratio of drug level in lung to plasma in BALB/c mouse at 30 mg/kg, po after 6 hrs by LC/MS/MS method; type: ADME, organism-based; design: dose 30 mg/kg, route oral
Summary of the method: (§1)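 BALB/c mice received a single oral dose of 30 mg/kg. Drug concentrations in lung, brain and plasma were measured at multiple time points over 6 h. Mean tissue levels are expressed as a lung/plasma/brain ratio, with plasma set to 1.0.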

Cytochrome P450 2C19 = Cytochrome P450 2C19 (Homo sapiens, UniProt P33261); assay: Inhibition of CYP2C19 in human hepatic microsomes after 20 mins by LC/MS/MS method; type: ADME, Liver
Cytochrome P450 2D6 = Cytochrome P450 2D6 (Homo sapiens, UniProt P10635); assay: Inhibition of CYP2D6 in human hepatic microsomes after 20 mins by LC/MS/MS method; type: ADME, Liver
[14] = Ratio of drug level in brain to plasma in BALB/c mouse at 30 mg/kg, po after 6 hrs by LC/MS/MS method; type: ADME, organism-based; design: dose 30 mg/kg, route oral; conditions: read-out: BPR; summary of the method: as §1
Mus musculus [15] = assay: Apparent volume of distribution in BALB/c mouse at 10 mg/kg, po after 24 hrs by LC/MS/MS method; type: ADME, organism-based; design: dose 10 mg/kg, route oral; conditions: in vivo
[16] = Apparent clearance in BALB/c mouse at 10 mg/kg, po after 24 hrs by LC/MS/MS method; type: ADME, organism-based; design: dose 10 mg/kg, route oral; conditions: BALB/c, in vivo, read-out: CL(app)
NCI-H1975 [17] = assay: Antitumor activity against human NCI-H1975 cells xenografted in nude mouse assessed as reduction in tumor growth at 30 mg/kg/day, ig relative to untreated control; type: functional; conditions: route intragastric
[18] = Oral bioavailability in BALB/c mouse at 10 mg/kg after 24 hrs by LC/MS/MS method; type: ADME, organism-based; conditions: in vivo
[19] = Cmax in BALB/c mouse at 10 mg/kg, po after 24 hrs by LC/MS/MS method; type: ADME, organism-based; design: dose 10 mg/kg, route oral; conditions: in vivo
Cytochrome P450 2C9 = Cytochrome P450 2C9 (Homo sapiens, UniProt P11712); assay: Inhibition of CYP2C9 in human hepatic microsomes after 20 mins by LC/MS/MS method; type: ADME, Liver
hERG (KCNH2) [20] = biological target: T1, hERG (KCNH2); assay: Inhibition of human ERG assessed as reduction in channel currents at 0.1 uM
[21] = Oral bioavailability in BALB/c mouse at 5 mg/kg after 24 hrs by LC/MS/MS method; type: ADME, organism-based; conditions: in vivo
Mus musculus [22] = assay: AUC (0 to infinity) in BALB/c mouse at 5 mg/kg, po after 24 hrs by LC/MS/MS method; type: ADME, organism-based, Plasma; design: time infinity, dose 5 mg/kg, route oral; conditions: in vivo, 24 h
[23] = Cmax in BALB/c mouse at 5 mg/kg, po after 24 hrs by LC/MS/MS method; type: ADME, organism-based; design: dose 5 mg/kg, route oral; conditions: in vivo
Mus musculus [24] = assay: Apparent volume of distribution in BALB/c mouse at 5 mg/kg, po after 24 hrs by LC/MS/MS method; type: ADME, organism-based; design: dose 5 mg/kg, route oral; conditions: in vivo
Mus musculus [25] = assay: Apparent clearance in BALB/c mouse at 5 mg/kg, po after 24 hrs by LC/MS/MS method; type: ADME, organism-based; design: dose 5 mg/kg, route oral; conditions: in vivo, 24 h

T1 sequence (Q12809 whole entry): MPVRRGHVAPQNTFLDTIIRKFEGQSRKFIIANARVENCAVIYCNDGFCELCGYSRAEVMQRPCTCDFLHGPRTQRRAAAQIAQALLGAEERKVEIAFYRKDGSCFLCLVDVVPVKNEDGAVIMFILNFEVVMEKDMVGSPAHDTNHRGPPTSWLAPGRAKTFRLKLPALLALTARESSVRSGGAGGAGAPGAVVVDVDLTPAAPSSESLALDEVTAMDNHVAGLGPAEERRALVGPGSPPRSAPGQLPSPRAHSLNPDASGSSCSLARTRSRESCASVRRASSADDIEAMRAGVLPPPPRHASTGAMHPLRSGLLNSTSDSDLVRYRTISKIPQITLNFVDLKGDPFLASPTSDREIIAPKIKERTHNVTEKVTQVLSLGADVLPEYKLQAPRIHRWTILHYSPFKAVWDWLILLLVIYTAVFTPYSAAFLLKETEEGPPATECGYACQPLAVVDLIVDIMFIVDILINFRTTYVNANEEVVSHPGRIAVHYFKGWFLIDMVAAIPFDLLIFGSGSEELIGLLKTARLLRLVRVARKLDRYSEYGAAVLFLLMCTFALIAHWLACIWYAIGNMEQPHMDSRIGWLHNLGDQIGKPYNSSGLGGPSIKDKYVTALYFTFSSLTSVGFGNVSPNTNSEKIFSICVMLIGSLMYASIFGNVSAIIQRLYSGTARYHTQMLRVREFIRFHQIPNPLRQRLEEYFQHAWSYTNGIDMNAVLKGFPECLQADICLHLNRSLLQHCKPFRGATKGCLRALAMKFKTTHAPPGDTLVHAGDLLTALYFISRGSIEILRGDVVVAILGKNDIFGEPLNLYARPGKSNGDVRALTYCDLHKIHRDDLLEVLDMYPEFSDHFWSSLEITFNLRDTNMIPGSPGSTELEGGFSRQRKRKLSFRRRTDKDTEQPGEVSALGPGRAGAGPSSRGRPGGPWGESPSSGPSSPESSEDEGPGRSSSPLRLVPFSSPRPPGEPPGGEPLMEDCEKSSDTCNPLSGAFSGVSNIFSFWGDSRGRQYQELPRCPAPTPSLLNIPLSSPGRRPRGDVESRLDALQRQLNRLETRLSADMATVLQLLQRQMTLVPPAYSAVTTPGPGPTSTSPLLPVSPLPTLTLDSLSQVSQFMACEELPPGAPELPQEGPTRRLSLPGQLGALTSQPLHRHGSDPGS

IC50 (A-431): 11500 nM | IC50 [2]: 1570 nM | IC50 (NCI-H1975 [4]): 4370 nM
Structure (SMILES): O=C(Nc1cc2c(Nc3ccc(F)c(Cl)c3)ncnc2cc1O[C@H]1CCOC1)/C(F)=C/CN1CCOCC1
inhibition at 10 µM (hERG (KCNH2) [1]): 11.1% | inhibition at 1 µM (hERG (KCNH2) [3]): 0.94%

IC50 (A-431): 1340 nM | IC50 [5]: 11.2 nM | IC50 (NCI-H1975 [4]): 2980 nM
Structure (SMILES): CCOc1cc2ncnc(Nc3ccc(OCC4CC4)c(Cl)c3)c2cc1NC(=O)/C(F)=C\CN(C)C

microsomal CLint at 1 µM [6]: 5 µL/min/mg | microsomal CLint at 1 µM [7]: 105 µL/min/mg | microsomal CLint at 1 µM [8]: 26 µL/min/mg | microsomal CLint at 1 µM [9]: 50 µL/min/mg | microsomal CLint at 1 µM [10]: 221 µL/min/mg
Structure (SMILES): C=CC(=O)Nc1cc2c(Nc3ccc(F)c(Cl)c3)ncnc2cc1OCCCN1CCOCC1 [CANERTINIB]

IC50 [11]: 25.8 nM | IC50 (A-431): 3060 nM | IC50 [2]: 97.1 nM | IC50 (NCI-H1975 [4]): 1530 nM
Structure (SMILES): CN(C)C/C=C(/F)C(=O)Nc1cc2c(Nc3ccc(F)c(Cl)c3)ncnc2cc1O[C@H]1CCOC1
inhibition at 10 µM (hERG (KCNH2) [1]): 39.5% | inhibition at 1 µM (hERG (KCNH2) [3]): 6.37%

IC50 [11]: 3.77 nM | microsomal CLint at 1 µM [6]: 47 µL/min/mg | AUC(0-inf) [12]: 16.6 µM·h | IC50 (Cytochrome P450 1A2): > 10000 nM | IC50 (Cytochrome P450 3A4): > 10000 nM | microsomal CLint at 1 µM [7]: 33 µL/min/mg | Kp at 6 h [13]: 11 | IC50 (Cytochrome P450 2C19): > 10000 nM | IC50 (Cytochrome P450 2D6): > 10000 nM | Kp at 6 h [14]: 0.29 | microsomal CLint at 1 µM [8]: 95 µL/min/mg | Vz (Mus musculus [15]): 3.94 L/kg | CL/F [16]: 20 mL/min/kg | bioavailability [18]: 89.4% | IC50 (A-431): 340 nM | IC50 [5]: 0.18 nM | microsomal CLint at 1 µM [9]: 27 µL/min/mg | Cmax [19]: 2660 nM | microsomal CLint at 1 µM [10]: 97 µL/min/mg | IC50 (Cytochrome P450 2C9): > 10000 nM | IC50 [2]: 1.38 nM
Structure (SMILES): CCOc1cc2ncnc(Nc3ccc(OCc4ccccn4)c(Cl)c3)c2cc1NC(=O)/C(F)=C/CN(C)C
inhibition at 10 µM (hERG (KCNH2) [1]): 3.06% | T/C (NCI-H1975 [17]): 15.6% | inhibition at 1 µM (hERG (KCNH2) [3]): 0%

IC50 [11]: 37.9 nM | IC50 (A-431): 3490 nM | IC50 [5]: 12.9 nM | IC50 (NCI-H1975 [4]): 3600 nM
Structure (SMILES): CCOc1cc2ncnc(Nc3ccc(Oc4ccc(C)nc4)c(Cl)c3)c2cc1NC(=O)/C(F)=C/CN1CCCCC1

IC50 [11]: 2.1 nM | IC50 (A-431): 4020 nM | IC50 [5]: 1.56 nM | IC50 (NCI-H1975 [4]): 2060 nM
Structure (SMILES): COc1cc2ncnc(Nc3ccc(OCc4cccc(F)c4)c(Cl)c3)c2cc1NC(=O)/C(F)=C/CN(C)C

IC50 [11]: 7.1 nM | IC50 (A-431): 1670 nM | IC50 [5]: 4.5 nM | IC50 (NCI-H1975 [4]): 2490 nM
Structure (SMILES): CCOc1cc2ncnc(Nc3ccc(Oc4ccc(C)nc4)c(Cl)c3)c2cc1NC(=O)/C(F)=C/CN(C)C

IC50 (A-431): 1200 nM | IC50 [5]: 5 nM | IC50 (NCI-H1975 [4]): 4100 nM
Structure (SMILES): COc1cc2ncnc(Nc3cccc(Br)c3)c2cc1NC(=O)/C(F)=C\CN(C)C

Structure (SMILES): COc1cc(N)c(Cl)cc1C(=O)NC1CCN(CCCOc2ccc(F)cc2)CC1OC (configuration not stated) [CISAPRIDE]
inhibition at 0.1 µM (hERG (KCNH2) [20]): 65.5% | inhibition at 1 µM (hERG (KCNH2) [3]): 92.4%

bioavailability [21]: 16.5% | AUC (Mus musculus [22]): 14.7 µM·min | Cmax [23]: 90 nM | Vz (Mus musculus [24]): 12.2 L/kg | CL(app) (Mus musculus [25]): 120 mL/min/kg | IC50 (NCI-H1975 [4]): 1010 nM
Structure (SMILES): COc1cc2ncnc(Nc3ccc(F)c(Cl)c3)c2cc1NC(=O)/C(F)=C\CN1CCCCC1

IC50 (NCI-H1975 [4]): 1130 nM
Structure (SMILES): CCOc1cc2ncnc(Nc3ccc(OCc4ccccn4)c(Cl)c3)c2cc1NC(=O)/C(F)=C\CN(C)C
